Reference: ChEMBL document CHEMBL1255358, “Relation between genetic markers of drug resistance and susceptibility profile of clinical Neisseria gonorrhoeae strains” (2008)

Tests used:
Format in all cases: functional
Neisseria gonorrhoeae [1] = experiment: Antimicrobial activity against Neisseria gonorrhoeae obtained from patient with uncomplicated gonorrhea assessed as incidence of resistant isolates by agar dilution method
Outline: (§1)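 Clinical isolates shipped frozen on dry ice to a central lab, recovered from cryobeads onto GC agar and subcultured once. MICs were determined by agar dilution on GC agar supplemented with PolyViteX, with strain ATCC 49226 as control. Isolates were classed susceptible, intermediate or resistant by current CLSI criteria. Genotypes were assigned by PCR, and by minisequencing with MALDI-TOF mass spectrometry.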

Neisseria gonorrhoeae [2] = experiment: Antimicrobial activity against Neisseria gonorrhoeae obtained from patient with uncomplicated gonorrhea assessed as incidence of susceptible isolates by agar dilution method
Outline: (§2)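 Agar dilution MICs on GC agar supplemented with PolyViteX, tested against penicillin, tetracycline and fluoroquinolones. Clinical isolates were shipped frozen on dry ice to a central laboratory, recovered from cryobeads on GC agar plates and subcultured once before testing. Strain ATCC 49226 served as the control. Isolates were classed susceptible, intermediate or resistant using current CLSI interpretive criteria.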

Neisseria gonorrhoeae [3] = experiment: Antimicrobial activity against Neisseria gonorrhoeae obtained from patient with uncomplicated gonorrhea assessed as percentage intermediate isolates by agar dilution method; outline: as §2
Neisseria gonorrhoeae [4] = experiment: Antimicrobial activity against Neisseria gonorrhoeae obtained from patient with uncomplicated gonorrhea expressing penA mutant gene assessed as percentage intermediate isolates by agar dilution method; outline: as §1
Neisseria gonorrhoeae [5] = experiment: Antimicrobial activity against Neisseria gonorrhoeae obtained from patient with uncomplicated gonorrhea expressing penA mutant gene assessed as incidence of resistant isolates by agar dilution method; outline: as §1
Neisseria gonorrhoeae [6] = experiment: Antimicrobial activity against Neisseria gonorrhoeae obtained from patient with uncomplicated gonorrhea expressing mtrR mutant gene assessed as incidence of resistant isolates by agar dilution method; outline: as §1
Neisseria gonorrhoeae [7] = experiment: Antimicrobial activity against Neisseria gonorrhoeae obtained from patient with uncomplicated gonorrhea expressing penB mutant gene assessed as incidence of resistant isolates by agar dilution method; outline: as §1
Neisseria gonorrhoeae [8] = experiment: Antimicrobial activity against Neisseria gonorrhoeae obtained from patient with uncomplicated gonorrhea expressing penA and penB mutant gene assessed as incidence of resistant isolates by agar dilution method; outline: as §1
Neisseria gonorrhoeae [9] = experiment: Antimicrobial activity against Neisseria gonorrhoeae obtained from patient with uncomplicated gonorrhea expressing penA and mtrR mutant gene assessed as incidence of resistant isolates by agar dilution method; outline: as §1
Neisseria gonorrhoeae [10] = experiment: Antimicrobial activity against Neisseria gonorrhoeae obtained from patient with uncomplicated gonorrhea expressing penA, penB and mtrR mutant gene assessed as incidence of resistant isolates by agar dilution method; outline: as §1
Neisseria gonorrhoeae [11] = experiment: Antimicrobial activity against Neisseria gonorrhoeae obtained from patient with uncomplicated gonorrhea expressing penA and ponA mutant gene assessed as incidence of resistant isolates by agar dilution method; outline: as §1
Neisseria gonorrhoeae [12] = experiment: Antimicrobial activity against Neisseria gonorrhoeae obtained from patient with uncomplicated gonorrhea expressing penA, ponA and mtrR mutant gene assessed as incidence of resistant isolates by agar dilution method; outline: as §1
Neisseria gonorrhoeae [13] = experiment: Antimicrobial activity against Neisseria gonorrhoeae obtained from patient with uncomplicated gonorrhea expressing penA, penB and ponA mutant gene assessed as incidence of resistant isolates by agar dilution method; outline: as §1
Neisseria gonorrhoeae [14] = experiment: Antimicrobial activity against Neisseria gonorrhoeae obtained from patient with uncomplicated gonorrhea expressing penA, penB, ponA and mtrR mutant gene assessed as incidence of resistant isolates by agar dilution method; outline: as §1
Neisseria gonorrhoeae [15] = experiment: Antimicrobial activity against Neisseria gonorrhoeae obtained from patient with uncomplicated gonorrhea expressing beta-lactamase TEM-1 mutant gene assessed as incidence of resistant isolates by agar dilution method; outline: as §1
Neisseria gonorrhoeae [16] = experiment: Antimicrobial activity against Neisseria gonorrhoeae obtained from patient with uncomplicated gonorrhea expressing penA mutant gene assessed as incidence of susceptible isolates by agar dilution method; outline: as §1
Neisseria gonorrhoeae [17] = experiment: Antimicrobial activity against Neisseria gonorrhoeae obtained from patient with uncomplicated gonorrhea expressing mtrR mutant gene assessed as incidence of susceptible isolates by agar dilution method; outline: as §1
Neisseria gonorrhoeae [18] = experiment: Antimicrobial activity against Neisseria gonorrhoeae obtained from patient with uncomplicated gonorrhea expressing penB mutant gene assessed as incidence of susceptible isolates by agar dilution method
Outline: (§3)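 Clinical N. gonorrhoeae isolates were shipped frozen on dry ice and recovered from cryobeads on GC agar. They were subcultured once and then tested by agar dilution on GC agar with PolyViteX supplement, with ATCC 49226 as the control strain. Susceptible, intermediate or resistant status was set by CLSI criteria. Genotype came from PCR for blaTEM-1/tet(M) and from primer-extension minisequencing with MALDI-TOF detection of SNPs.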

Neisseria gonorrhoeae [19] = experiment: Antimicrobial activity against Neisseria gonorrhoeae obtained from patient with uncomplicated gonorrhea expressing penA and penB mutant gene assessed as incidence of susceptible isolates by agar dilution method; outline: as §1
Neisseria gonorrhoeae [20] = experiment: Antimicrobial activity against Neisseria gonorrhoeae obtained from patient with uncomplicated gonorrhea expressing penA and mtrR mutant gene assessed as incidence of susceptible isolates by agar dilution method; outline: as §1
Neisseria gonorrhoeae [21] = experiment: Antimicrobial activity against Neisseria gonorrhoeae obtained from patient with uncomplicated gonorrhea expressing penA, penB and mtrR mutant gene assessed as incidence of susceptible isolates by agar dilution method; outline: as §1
Neisseria gonorrhoeae [22] = experiment: Antimicrobial activity against Neisseria gonorrhoeae obtained from patient with uncomplicated gonorrhea expressing penA and ponA mutant gene assessed as incidence of susceptible isolates by agar dilution method; outline: as §1
Neisseria gonorrhoeae [23] = experiment: Antimicrobial activity against Neisseria gonorrhoeae obtained from patient with uncomplicated gonorrhea expressing penA, ponA and mtrR mutant gene assessed as incidence of susceptible isolates by agar dilution method; outline: as §1
Neisseria gonorrhoeae [24] = experiment: Antimicrobial activity against Neisseria gonorrhoeae obtained from patient with uncomplicated gonorrhea expressing penA, penB and ponA mutant gene assessed as incidence of susceptible isolates by agar dilution method; outline: as §1
Neisseria gonorrhoeae [25] = experiment: Antimicrobial activity against Neisseria gonorrhoeae obtained from patient with uncomplicated gonorrhea expressing penA, penB, ponA and mtrR mutant gene assessed as incidence of susceptible isolates by agar dilution method; outline: as §1
Neisseria gonorrhoeae [26] = experiment: Antimicrobial activity against Neisseria gonorrhoeae obtained from patient with uncomplicated gonorrhea expressing beta-lactamase TEM-1 mutant gene assessed as incidence of susceptible isolates by agar dilution method; outline: as §1
Neisseria gonorrhoeae [27] = experiment: Antimicrobial activity against Neisseria gonorrhoeae obtained from patient with uncomplicated gonorrhea expressing mtrR mutant gene assessed as percentage intermediate isolates by agar dilution method; outline: as §1
Neisseria gonorrhoeae [28] = experiment: Antimicrobial activity against Neisseria gonorrhoeae obtained from patient with uncomplicated gonorrhea expressing penB mutant gene assessed as percentage intermediate isolates by agar dilution method; outline: as §3
Neisseria gonorrhoeae [29] = experiment: Antimicrobial activity against Neisseria gonorrhoeae obtained from patient with uncomplicated gonorrhea expressing penA and penB mutant gene assessed as percentage intermediate isolates by agar dilution method; outline: as §1
Neisseria gonorrhoeae [30] = experiment: Antimicrobial activity against Neisseria gonorrhoeae obtained from patient with uncomplicated gonorrhea expressing penA and mtrR mutant gene assessed as percentage intermediate isolates by agar dilution method; outline: as §1
Neisseria gonorrhoeae [31] = experiment: Antimicrobial activity against Neisseria gonorrhoeae obtained from patient with uncomplicated gonorrhea expressing penA, penB and mtrR mutant gene assessed as percentage intermediate isolates by agar dilution method; outline: as §1
Neisseria gonorrhoeae [32] = experiment: Antimicrobial activity against Neisseria gonorrhoeae obtained from patient with uncomplicated gonorrhea expressing penA and ponA mutant gene assessed as percentage intermediate isolates by agar dilution method; outline: as §1
Neisseria gonorrhoeae [33] = experiment: Antimicrobial activity against Neisseria gonorrhoeae obtained from patient with uncomplicated gonorrhea expressing penA, ponA and mtrR mutant gene assessed as percentage intermediate isolates by agar dilution method; outline: as §1
Neisseria gonorrhoeae [34] = experiment: Antimicrobial activity against Neisseria gonorrhoeae obtained from patient with uncomplicated gonorrhea expressing penA, penB and ponA mutant gene assessed as percentage intermediate isolates by agar dilution method; outline: as §1
Neisseria gonorrhoeae [35] = experiment: Antimicrobial activity against Neisseria gonorrhoeae obtained from patient with uncomplicated gonorrhea expressing penA, penB, ponA and mtrR mutant gene assessed as percentage intermediate isolates by agar dilution method; outline: as §1
Neisseria gonorrhoeae [36] = experiment: Antimicrobial activity against Neisseria gonorrhoeae obtained from patient with uncomplicated gonorrhea expressing beta-lactamase TEM-1 mutant gene assessed as percentage intermediate isolates by agar dilution method; outline: as §1
Neisseria gonorrhoeae [37] = experiment: Antimicrobial activity against Neisseria gonorrhoeae obtained from patient with uncomplicated gonorrhea expressing rpsJ and penB mutant gene assessed as percentage intermediate isolates by agar dilution method; outline: as §3
Neisseria gonorrhoeae [38] = experiment: Antimicrobial activity against Neisseria gonorrhoeae obtained from patient with uncomplicated gonorrhea expressing rpsJ, penB and mtrR mutant gene assessed as percentage intermediate isolates by agar dilution method; outline: as §3
Neisseria gonorrhoeae [39] = experiment: Antimicrobial activity against Neisseria gonorrhoeae obtained from patient with uncomplicated gonorrhea expressing tetM mutant gene in combination with variants of other gene loci assessed as percentage intermediate isolates by agar dilution method; outline: as §3
Neisseria gonorrhoeae [40] = experiment: Antimicrobial activity against Neisseria gonorrhoeae obtained from patient with uncomplicated gonorrhea expressing rpsJ mutant gene assessed as incidence of resistant isolates by agar dilution method; outline: as §3
Neisseria gonorrhoeae [41] = experiment: Antimicrobial activity against Neisseria gonorrhoeae obtained from patient with uncomplicated gonorrhea expressing rpsJ and mtrR mutant gene assessed as incidence of resistant isolates by agar dilution method; outline: as §3
Neisseria gonorrhoeae [42] = experiment: Antimicrobial activity against Neisseria gonorrhoeae obtained from patient with uncomplicated gonorrhea expressing rpsJ and penB mutant gene assessed as incidence of resistant isolates by agar dilution method; outline: as §3
Neisseria gonorrhoeae [43] = experiment: Antimicrobial activity against Neisseria gonorrhoeae obtained from patient with uncomplicated gonorrhea expressing rpsJ, penB and mtrR mutant gene assessed as incidence of resistant isolates by agar dilution method; outline: as §3
Neisseria gonorrhoeae [44] = experiment: Antimicrobial activity against Neisseria gonorrhoeae obtained from patient with uncomplicated gonorrhea expressing tetM mutant gene in combination with variants of other gene loci assessed as incidence of resistant isolates by agar dilution method; outline: as §3
Neisseria gonorrhoeae [45] = experiment: Antimicrobial activity against Neisseria gonorrhoeae obtained from patient with uncomplicated gonorrhea expressing rpsJ mutant gene assessed as incidence of susceptible isolates by agar dilution method; outline: as §3
Neisseria gonorrhoeae [46] = experiment: Antimicrobial activity against Neisseria gonorrhoeae obtained from patient with uncomplicated gonorrhea expressing rpsJ and mtrR mutant gene assessed as incidence of susceptible isolates by agar dilution method; outline: as §3
Neisseria gonorrhoeae [47] = experiment: Antimicrobial activity against Neisseria gonorrhoeae obtained from patient with uncomplicated gonorrhea expressing rpsJ and penB mutant gene assessed as incidence of susceptible isolates by agar dilution method; outline: as §3
Neisseria gonorrhoeae [48] = experiment: Antimicrobial activity against Neisseria gonorrhoeae obtained from patient with uncomplicated gonorrhea expressing rpsJ, penB and mtrR mutant gene assessed as incidence of susceptible isolates by agar dilution method; outline: as §3
Neisseria gonorrhoeae [49] = experiment: Antimicrobial activity against Neisseria gonorrhoeae obtained from patient with uncomplicated gonorrhea expressing tetM mutant gene in combination with variants of other gene loci assessed as incidence of susceptible isolates by agar dilution method; outline: as §3
Neisseria gonorrhoeae [50] = experiment: Antimicrobial activity against Neisseria gonorrhoeae obtained from patient with uncomplicated gonorrhea expressing rpsJ mutant gene assessed as percentage intermediate isolates by agar dilution method; outline: as §3
Neisseria gonorrhoeae [51] = experiment: Antimicrobial activity against Neisseria gonorrhoeae obtained from patient with uncomplicated gonorrhea expressing rpsJ and mtrR mutant gene assessed as percentage intermediate isolates by agar dilution method; outline: as §3

SMILES: O=C(O)c1cn(C2CC2)c2cc(N3CCNCC3)c(F)cc2c1=O [CIPROFLOXACIN]
- Activity (Neisseria gonorrhoeae [1]): 0%
- Activity (Neisseria gonorrhoeae [2]): 99.3%
- Activity (Neisseria gonorrhoeae [3]): 0.7%
- Activity (Neisseria gonorrhoeae [4]): 0%

SMILES: CC1(C)S[C@@H]2[C@H](NC(=O)Cc3ccccc3)C(=O)N2[C@H]1C(=O)O [PENICILLIN G]
- Activity (Neisseria gonorrhoeae [1]): 0%
- Activity (Neisseria gonorrhoeae [5]): 3.9%
- Activity (Neisseria gonorrhoeae [6]): 0%
- Activity (Neisseria gonorrhoeae [7]): 0%
- Activity (Neisseria gonorrhoeae [8]): 0%
- Activity (Neisseria gonorrhoeae [9]): 6.7%
- Activity (Neisseria gonorrhoeae [10]): 0%
- Activity (Neisseria gonorrhoeae [11]): 5.1%
- Activity (Neisseria gonorrhoeae [12]): 8%
- Activity (Neisseria gonorrhoeae [13]): 9.2%
- Activity (Neisseria gonorrhoeae [14]): 17.3%
- Activity (Neisseria gonorrhoeae [15]): 83.3%
- Activity (Neisseria gonorrhoeae [2]): 90.7%
- Activity (Neisseria gonorrhoeae [16]): 49%
- Activity (Neisseria gonorrhoeae [17]): 100%
- Activity (Neisseria gonorrhoeae [18]): 100%
- Activity (Neisseria gonorrhoeae [19]): 28.6%
- Activity (Neisseria gonorrhoeae [20]): 33.3%
- Activity (Neisseria gonorrhoeae [21]): 50%
- Activity (Neisseria gonorrhoeae [22]): 15.4%
- Activity (Neisseria gonorrhoeae [23]): 9.7%
- Activity (Neisseria gonorrhoeae [24]): 7.9%
- Activity (Neisseria gonorrhoeae [25]): 11.3%
- Activity (Neisseria gonorrhoeae [26]): 0%
- Activity (Neisseria gonorrhoeae [3]): 9.3%
- Activity (Neisseria gonorrhoeae [4]): 47.1%
- Activity (Neisseria gonorrhoeae [27]): 0%
- Activity (Neisseria gonorrhoeae [28]): 0%
- Activity (Neisseria gonorrhoeae [29]): 71.4%
- Activity (Neisseria gonorrhoeae [30]): 60%
- Activity (Neisseria gonorrhoeae [31]): 50%
- Activity (Neisseria gonorrhoeae [32]): 79.5%
- Activity (Neisseria gonorrhoeae [33]): 82.3%
- Activity (Neisseria gonorrhoeae [34]): 82.8%
- Activity (Neisseria gonorrhoeae [35]): 71.4%
- Activity (Neisseria gonorrhoeae [36]): 16.7%

SMILES: CN(C)[C@@H]1C(O)=C(C(N)=O)C(=O)[C@@]2(O)C(O)=C3C(=O)c4c(O)cccc4[C@@](C)(O)[C@H]3C[C@@H]12 [TETRACYCLINE]
- Activity (Neisseria gonorrhoeae [37]): 25.3%
- Activity (Neisseria gonorrhoeae [38]): 23%
- Activity (Neisseria gonorrhoeae [39]): 0%
- Activity (Neisseria gonorrhoeae [1]): 0%
- Activity (Neisseria gonorrhoeae [6]): 0%
- Activity (Neisseria gonorrhoeae [40]): 18.7%
- Activity (Neisseria gonorrhoeae [41]): 46.2%
- Activity (Neisseria gonorrhoeae [42]): 54%
- Activity (Neisseria gonorrhoeae [43]): 56.1%
- Activity (Neisseria gonorrhoeae [44]): 100%
- Activity (Neisseria gonorrhoeae [2]): 83.5%
- Activity (Neisseria gonorrhoeae [17]): 100%
- Activity (Neisseria gonorrhoeae [45]): 30.5%
- Activity (Neisseria gonorrhoeae [46]): 26.9%
- Activity (Neisseria gonorrhoeae [47]): 20.7%
- Activity (Neisseria gonorrhoeae [48]): 20.9%
- Activity (Neisseria gonorrhoeae [49]): 0%
- Activity (Neisseria gonorrhoeae [3]): 16.5%
- Activity (Neisseria gonorrhoeae [4]): 0%
- Activity (Neisseria gonorrhoeae [27]): 0%
- Activity (Neisseria gonorrhoeae [50]): 50.8%
- Activity (Neisseria gonorrhoeae [51]): 26.9%
